Measurements taken from paper PMC4377161 (Molecular cancer therapeutics, 2014).
Entries after “also recorded” stand apart in the source; their conditions may differ.

Key:
[1] = tested on: mutant V600EB-Raf melanoma; details: cited from earlier work
[2] = tested on: MDA-MB-231; experiment: MTS cell viability, MDA-MB-231 breast cancer; format: cell-based; details: read-out: IC50, Other cancer types, 24 h
In short: (§1)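 Cells kept in DMEM with 1% Glutamax and 10% FBS at 37°C, 5% CO2. Seeded at 5×10^3 cells/well in 96-well plates and grown before treatment. Treated with DMSO vehicle or 0.62 to 40 µmol/L test compound for 24, 48 or 72 h. Viability read by MTS. IC50 per cell line derived from three independent experiments by curve fitting.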

[3] = tested on: MCF-7; experiment: MTS cell viability, MCF-7 breast cancer; format: cell-based; details: read-out: IC50, Other cancer types, 24 h
In short: as §1

[4] = tested on: A-549; experiment: MTS cell viability, A-549 lung cancer; format: cell-based; details: read-out: IC50, Other cancer types, 24 h
In short: as §1

[5] = tested on: LNCap; experiment: MTS cell viability, LNCap prostate cancer; format: cell-based; details: read-out: IC50, Other cancer types, 24 h
In short: as §1

[6] = tested on: PC-3; experiment: MTS cell viability, PC-3 prostate cancer; format: cell-based; details: read-out: IC50, Other cancer types, 24 h
In short: as §1

[7] = tested on: HT-1080; experiment: MTS cell viability, HT-1080 fibrosarcoma; format: cell-based; details: read-out: IC50, Other cancer types, 24 h
In short: as §1

[8] = tested on: MiA PaCa-2; experiment: MTS cell viability, MiA PaCa-2 pancreas cancer; format: cell-based; details: read-out: IC50, Other cancer types, 24 h
In short: as §1

[9] = tested on: HCT-116; experiment: MTS cell viability, HCT-116 colon cancer; format: cell-based; details: read-out: IC50, Other cancer types, 24 h
In short: as §1

[10] = tested on: HT-29; experiment: MTS cell viability, HT-29 colon cancer; format: cell-based; details: read-out: IC50, Other cancer types, 24 h
In short: as §1

[11] = tested on: SW-480; experiment: MTS cell viability, SW-480 colon cancer; format: cell-based; details: read-out: IC50, Other cancer types, 24 h
In short: as §1

[12] = tested on: melanoma cells; experiment: MTS cell viability, melanoma cell lines; format: cell-based, human
In short: (§2)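 Melanoma lines (WM35, SbCl2, WM115, WM278.1, SK-MEL-24, 1205 Lu, UACC 903) and normal cells (FOM103 melanocytes, FF2441 fibroblasts, foreskin keratinocytes) seeded at 5×10^3 cells/well in 96-well plates. Exposed to DMSO vehicle or 0.62–40 µmol/L test compound for 24, 48 or 72 h, then MTS read. IC50 from three independent experiments per line, averaged across each group.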

[13] = tested on: normal cells; experiment: MTS cell viability, normal cells; format: cell-based, human; details: read-out: average IC50, normal cells; average over normal cells
In short: as §2

[14] = tested on: UACC 903 melanoma cells; experiment: Natural product library NPL-480 primary screen, MTS; format: cell-based, human; details: 5 µmol/L, 24 hours, UACC 903, MTS
In short: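 UACC 903 cells plated at 5×10^3 per well in 96-well plates for 24 h. Each library compound, from 10 mM DMSO stocks, added at 5 µmol/L final for 24 h. Viability read by MTS. Screen run three times and averaged.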

[15] = tested on: UACC 903 and 1205 Lu cells; experiment: Apo-ONE caspase-3/7 apoptosis assay; format: cell-based, human; details: longer exposure
[16] = tested on: UACC 903 and 1205 Lu cells; experiment: Cell cycle analysis, propidium iodide FACS; format: cell-based, human; details: 24 hours leelamine treatment, propidium iodide stained UACC 903 and 1205 Lu cells
[17] = tested on: PI3K/Akt pathway; experiment: Western blot of pathway signaling, PI3K/Akt; format: cell-based, human; details: 3 to 6 µmol/L for 3 to 24 hours, UACC 903 and 1205 Lu
In short: (§3)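 1.5×10^6 melanoma cells plated in 100 mm dishes. After 48 h, treated with 3–6 µmol/L test compound for 3 to 24 h, then lysed in RIPA and immunoblotted with ECL detection; α-enolase as loading control. Probes: MAPK, phospho-Erk1/2 (Thr202/Tyr204) and total Erk1/2; PI3K/Akt, phospho-Akt (Ser473), total Akt, phospho-PRAS40 (Thr246), phospho-p70S6K (Thr389); STAT3, phospho-Stat3 (Tyr705), total Stat3.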

[18] = tested on: MAPK pathway; experiment: Western blot of pathway signaling, MAPK; format: cell-based, human; details: 3 to 6 µmol/L for 3 to 24 hours, UACC 903 and 1205 Lu
In short: as §3

[19] = tested on: STAT3 pathway; experiment: Western blot of pathway signaling, STAT3; format: cell-based, human; details: UACC 903 and 1205 Lu
In short: as §3

[20] = tested on: UACC 903 xenografted melanoma tumors; experiment: Xenograft tumor growth, UACC 903; format: in vivo, Athymic Nude-Foxn1nu mice; details: UACC 903 xenograft, 5–7.5 mg/kg i.p. daily, versus DMSO vehicle control
In short: (§4)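 Female Athymic Nude-Foxn1nu mice, 3–4 weeks old, injected s.c. above both rib cages with 1×10^6 UACC 903 or 1205 Lu cells in 0.2 mL DMEM with 10% FBS and 1% Glutamax. At day 6, with 50–75 mm3 tumors, mice randomized (5 mice/group, 2 tumors/mouse). Dosed i.p. daily for 3–4 weeks with DMSO vehicle or […] test compound, depending on cell line. Tumor size and body weight measured every 2 days.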

[21] = tested on: 1205 Lu xenografted melanoma tumors; experiment: Xenograft tumor growth, 1205 Lu; format: in vivo, Athymic Nude-Foxn1nu mice; details: 1205 Lu xenograft, 5–7.5 mg/kg i.p. daily, versus DMSO vehicle control
In short: as §4

[22] = tested on: preexisting xenografted melanoma tumors; experiment: Xenograft tumor growth and body weight, UACC 903 or 1205 Lu; format: in vivo, Athymic Nude-Foxn1nu mice
In short: as §4

[23] = Toxicity assessment; format: in vivo; details: Swiss Webster mice; for blood markers of major organ function (ALP, ALT, AST, CK, CREA, GLU): 10 mg/kg i.p. daily
In short: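 Swiss Webster mice (n=5) given 5 or 10 mg/kg test compound i.p. daily for 22 days and weighed daily. At termination, blood taken by cardiac puncture into lithium heparin serum separator tubes for ALP, ALT, AST, CK, creatinine and glucose. On day 22 liver, spleen, kidney, intestine, lung and heart were formalin-fixed, paraffin-embedded, H&E stained and examined microscopically.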

[24] = tested on: UACC 903 tumors; experiment: Size and time matched tumors, Ki-67 immunohistochemistry; format: in vivo, nude mice; details: day 11, UACC 903 tumors, 7.5 mg/kg i.p. daily from day 6
In short: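 Nude mice injected s.c. with 2.5×10^6 UACC 903 cells. From day 6, dosed i.p. daily to day 15 with DMSO vehicle or 7.5 mg/kg test compound. Size- and time-matched tumors harvested at days 11, 13 and 15 and immunostained with mouse anti-human Ki-67. Positive cells scored as % of total cells, ≥6 tumors, 4–6 fields each.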

[25] = tested on: pAkt (Ser473); experiment: Western blot of size and time matched tumor lysates, pAkt; format: in vivo, nude mice; details: days 11, 13 and 15, 7.5 mg/kg i.p. daily from day 6, versus DMSO
In short: (§5)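 Same size- and time-matched UACC 903 s.c. tumors in nude mice: 7.5 mg/kg test compound or DMSO vehicle given i.p. daily from day 6. Lysates from tumors harvested at days 11, 13 and 15 immunoblotted for pAkt (Ser473) or pStat3 (Tyr705), compared with vehicle-treated tumors.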

[26] = tested on: pStat3 (Tyr705); experiment: Western blot of size and time matched tumor lysates, pStat3; format: in vivo, nude mice; details: days 11, 13 and 15, 7.5 mg/kg i.p. daily from day 6, versus DMSO
In short: as §5

[27] = tested on: cannabinoid receptor CB1; details: cited from earlier work
[28] = tested on: G-protein activity; details: cited from earlier work

CCCS(=O)(=O)Nc1ccc(F)c(C(=O)c2c[nH]c3ncc(-c4ccc(Cl)cc4)cc23)c1F [Zelboraf]
progression-free survival [1]: 6.2 months | partial or complete anti-tumor response rate ([1]; patients having mutant V600EB-Raf, first 2-month treatment cycle): approximately 80%

CC(C)c1ccc2c(c1)CC[C@H]1[C@](C)(CN)CCC[C@]21C [leelamine, Dehydroabietylamine]
IC50 [2]: 5.82 ± 0.87 µM | IC50 [3]: 7.12 ± 1.3 µM | IC50 [4]: 8.81 ± 0.82 µM | IC50 [5]: 10.9 ± 0.23 µM | IC50 [6]: 5.41 ± 2.6 µM | IC50 [7]: 4.01 ± 0.27 µM | IC50 [8]: 4.69 ± 0.37 µM | IC50 [9]: 4.8 ± 0.5 µM | IC50 [10]: 5.95 ± 1.23 µM | IC50 [11]: 1.55 ± 0.33 µM | fold more effective at inhibiting cultured melanoma cell survival than normal cells ([12]; melanoma cells versus normal cells, average): 4.5 fold | IC50 ([12]; read-out: average IC50, cultured melanoma cells, average over melanoma cells): 2 µM | IC50 [13]: 9.3 µM | decrease in cell viability [14]: approximately 95% | increase in apoptosis [15]: 600% | cell cycle distribution [16]: increase in the sub-G0/G1 and G0/G1 cell populations, with a corresponding decrease in the S-phase population | signaling through PI3K pathway [17]: Decreased signaling | signaling through MAPK pathway [18]: Decreased signaling | signaling through STAT3 pathway ([19]; 3 to 6 µmol/L for 3 to 24 hours): Decreased signaling | time from which inhibition of STAT3 pathway occurred ([19]; 3 to 6 µmol/L): ≥ 12 h | reduction of tumor volume [20]: 61% | reduction of tumor volume [21]: 57% | inhibition of growth of preexisting xenografted melanoma tumors, average ([22]; average of UACC 903 and 1205 Lu xenografts, i.p. daily for 3 to 4 weeks): 60% | animal body weight ([22]; xenograft-bearing nude mice, leelamine i.p. daily versus DMSO control): no significant differences | blood markers of major organ function (ALP, ALT, AST, CK, CREA, GLU) ([23]; after 22 days, 10 mg/kg): No significant differences; also recorded: negligible toxicity | blood markers of major organ function (ALP, ALT, AST, CK, CREA, GLU) ([23]; after 22 days, listed as Leelamine, 10 mg/kg): without affecting | histological examination of H&E stained vital organ sections (cellular morphology or overall structure) ([23]; 10 mg/kg, after 22 days, liver, spleen, kidney, intestine, lung, heart, 10 mg/kg): no change; also recorded: no differences | body weights ([23]; 5 or 10 mg/kg i.p. daily, 22 days): No significant difference | reduction in proliferating cells (Ki-67) [24]: 50% | active pAkt (Ser473) in tumor lysates [25]: decreased; also recorded: inhibition | pStat3 (Tyr705) in tumor lysates [26]: decreased; also recorded: inhibition | binding to the cannabinoid receptor CB1 [27]: weakly binding | stimulation of G-protein activity [28]: not stimulating
